# Compound activity from PubChem.
# The list is not random: actives were taken first. Their share in the collection is about 1.9%.
# Tb MetRS inh = T. brucei MetRS inhibitors, primary screen, biochemical, luminescence | methionyl-tRNA synthetase (Trypanosoma brucei brucei) | purified T. brucei MetRS, ATP depletion, Kinase-Glo luminescence | inhibition, % at 11.9 µM | 360,000 compounds, 0.4% hits;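 active means inhibition above a per-plate cutoff of the control wells' mean inhibition plus 3 SD, cut at about 5.5% in these data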
#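 Dosing: 11.9 µM compound single dose, 0.9% DMSO; Assay system: purified T. brucei MetRS enzyme; Measured by: Kinase-Glo luciferase luminescence reporting remaining unconsumed ATP; Schedule: 15 min plus 2 h at 25 °C.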
# HGIII-sPLA2 inh = human group III sPLA2 inhibitors, primary screen, biochemical, QFRET, BODIPY PC-A2 liposome substrate; QFRET BODIPY PC-A2 liposome hydrolysis, fluorescence; 370,000 compounds, 0.56% hits; inhibition, % at 12.2 µM; Group 3 secretory phospholipase A2 (Homo sapiens), Q9NZ20;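 active means inhibition above mean plus 3 SD of compounds lying within the high and low control bounds, cut at about 19% in these data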
# Target sequence (Q9NZ20 whole entry, looked up): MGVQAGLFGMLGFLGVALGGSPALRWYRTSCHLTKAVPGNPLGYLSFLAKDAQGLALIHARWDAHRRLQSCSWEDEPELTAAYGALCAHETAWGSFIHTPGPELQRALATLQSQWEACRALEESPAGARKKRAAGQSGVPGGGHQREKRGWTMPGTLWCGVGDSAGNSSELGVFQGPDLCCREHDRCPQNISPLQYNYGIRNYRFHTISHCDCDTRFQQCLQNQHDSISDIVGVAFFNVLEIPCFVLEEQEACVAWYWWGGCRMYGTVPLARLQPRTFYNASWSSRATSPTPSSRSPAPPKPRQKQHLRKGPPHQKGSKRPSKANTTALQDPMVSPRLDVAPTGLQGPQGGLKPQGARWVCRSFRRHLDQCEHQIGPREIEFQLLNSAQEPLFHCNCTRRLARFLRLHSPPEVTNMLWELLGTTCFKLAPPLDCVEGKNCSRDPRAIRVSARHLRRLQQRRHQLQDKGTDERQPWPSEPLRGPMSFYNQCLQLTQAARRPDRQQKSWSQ
# PLC-gamma1 inh = PLC-gamma1 enzyme inhibitors, primary screen, biochemical, fluorescence, purified enzyme. 1-phosphatidylinositol 4,5-bisphosphate phosphodiesterase gamma-1 (Homo sapiens), P19174. 370,000 compounds, 0.84% hits. inhibition, % at 12.2 µM. fluorogenic substrate. AID 720700, 2013; in the data active means inhibition above about 9.5%
# DAGLB inhibitor = DAGLB lipase inhibitors, primary screen, biochemical, fluorescence, HTS | HEK293T DAGLB membrane lysate, EnzChek fluorogenic substrate | inhibition, % at 5.17 µM | 340,000 compounds, 0.059% hits | AID 504411, 2011; in the data active means inhibition above about 34%
# PLCb3 inh = human PLC-beta3 inhibitors, primary screen, biochemical, fluorescence. Purified PLC-beta3, fluorogenic substrate. AID 720704, 2013. 370,000 compounds, 0.18% hits. inhibition, % at 12.2 µM; in the data active means inhibition above about 11%
# sPLA2 confirm = human group III sPLA2 inhibitors, confirmation, biochemical, QFRET, triplicate; shares compounds with HGIII-sPLA2 inh; recombinant hGIII-sPLA2, BODIPY PC-A2 QFRET fluorescence; inhibition, % at 12.2 µM; 2,000 compounds, 34% hits; AID 743280, 2014;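 active means mean inhibition across triplicates above the hit cutoff set in the earlier primary screen, cut at about 19% in these data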
# 535nm interf = 535nm fluorescence optical interference, confirmation, artefact control for HGIII-sPLA2 inhibitor project, biochemical, QFRET | inhibition, % at 12.2 µM | 2,000 compounds, 8.5% hits | shares compounds with HGIII-sPLA2 inh | BODIPY FL product fluorescence interference;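 active means average inhibition above the solvent-only control mean plus 3 SD, cut at about 6% in these data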
# 535nm interf DR = 535nm fluorescence optical interference, dose response, artefact control for HGIII-sPLA2 inhibitor project, biochemical, QFRET; AID 743455, 2014; shares compounds with HGIII-sPLA2 inh; IC50, µM; 240 tested, under 10 active; BODIPY FL product fluorescence interference, cell-free;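 active means IC50 at or below 10 µM; inactive means IC50 above 10 µM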
# A number is an active result; . = inactive; / = not tested or not shown; ! = a repeat was not active.
SMILES,Tb MetRS inh,HGIII-sPLA2 inh,PLC-gamma1 inh,DAGLB inhibitor,PLCb3 inh,sPLA2 confirm,535nm interf,others
O=c1cc(-c2ccccc2F)oc2ccccc12,.,.,.,.,.,/,/,
Cc1cc(O)cc(=O)n1-c1ccc(Cl)c(C(F)(F)F)c1,/,.,.,/,.,/,/,
COC(=O)C1=C(C)N(C)C(=NCc2ccccc2)NC1c1ccc(F)cc1 (stereo not given),/,.,.,/,.,/,/,
COC(=O)[C@@]12CCCCC=C1N(CCc1ccc(Cl)cc1)C(=O)[C@H]2CC(=O)NCCCCc1ccccc1,/,.,.,/,.,/,/,
CCCNC(=O)c1cc2cc([N+](=O)[O-])ccc2s1,.,.,.,.,.,/,/,
Cc1ccc(C(=O)Nc2ccc(S(=O)(=O)NCc3ccco3)cc2)cc1,.,.,.,.,.,/,/,
Cc1nc(SCC(=O)N2CCOCC2)c2c(=O)n(C)c(=O)n(C)c2n1,.,21,.,.,.,.,.,
O=C(NC1C2CCCC1CN(C1CC1)C2)c1ccc(Cl)cc1 (stereo not given),.,20,.,.,.,.,.,
COC(=O)[C@]12C[C@H](CC(=O)NCCC(C)C)C(=O)N(Cc3ccco3)C1=C[C@H](C1CCCC1)O[C@@H]2C,/,.,.,/,.,/,/,
O=C(CNc1ccc(Cl)cc1)NNC(=S)NCc1ccccc1,.,25,.,.,.,38,.,535nm interf DR=.
O=C(Cc1noc2ccccc12)NNC(=S)Nc1ccc(Cl)cc1,.,29,.,.,.,26,.,
C[C@H]1COc2cc(Br)ccc2S(=O)(=O)N1Cc1cn(CC2CCCCC2)nn1,/,.,.,/,.,/,/,
Cc1ccc2nc(-c3cc(N)cc(N)c3)oc2c1,.,23,.,.,.,36,.,535nm interf DR=.
Nn1c(SCC(=O)Nc2cccc3ccccc23)nnc1-c1cc(-c2ccccc2)n[nH]1,/,.,.,/,.,/,/,
C=CCNS(=O)(=O)c1ccc(OCC(=O)OC)cc1,.,23.9,.,.,.,.,.,
COC(=O)[C@]1(C#N)CC(=O)N(Cc2ccc(Cl)cc2)[C@@H]1c1ccc(OC)cc1,/,.,.,/,.,/,/,
CC(C)C[C@@H]1COc2cc(N3CCCC3)ccc2S(=O)(=O)N1,/,21,.,/,.,.,.,
OCC1(CCc2ccccc2)CCN(C/C=C/c2ccccc2)CC1,.,.,.,.,.,/,/,
O=C(NCc1ccc2c(c1)OCO2)c1ccc(CSCc2ccc(Cl)cc2)o1,.,.,.,.,.,/,/,
CCOC(=O)Nc1ccc2c(c1)[C@]1(CC(=O)N(CC(C)C)C1c1ccccc1)C(=O)N2C (stereo not given in full),/,.,.,/,.,/,/,
COc1cccc(CNC(=O)C[C@H]2CC[C@H]3[C@@H](COc4ccc(NC(=O)c5cccs5)cc4C(=O)N3C)O2)c1,/,.,.,/,.,/,/,
C/C(=N\NC(=O)c1ccccc1F)c1ccc2c(c1)Nc1ccccc1S2,.,20,.,.,.,45,10,
Clc1ccc(-n2c(SCc3cccc4ccccc34)nnc2-c2ccco2)cc1,/,.,.,/,.,/,/,
C=CCN1C[C@@H](COCc2ccccc2)Oc2cc(F)ccc2S1(=O)=O,/,.,.,/,.,/,/,
O=[N+]([O-])c1cc2c(ccc3occc32)o1,/,.,.,/,.,/,/,
SMILES,Tb MetRS inh,HGIII-sPLA2 inh,PLC-gamma1 inh,DAGLB inhibitor,PLCb3 inh,sPLA2 confirm,535nm interf,others
COC(=O)[C@]12C[C@H](CC(=O)N3CCCC3)C(=O)N(Cc3cccc4ccccc34)C1=C[C@H](C(C)(C)C)O[C@@H]2C,/,.,.,/,.,/,/,
Fc1ccc(Cn2ccc3ccc(-c4ccc5ccn(Cc6ccc(F)cc6F)c5c4)cc32)c(F)c1,/,.,.,/,.,/,/,
O=C([C@@H]1C[C@H]1c1ccccc1)N1CCC(Oc2cccnc2)CC1,/,.,.,/,.,/,/,
Cc1ccc(NC(=S)c2ccc(N(C)C)cc2)cc1,.,25,.,.,.,.,.,
COC(=O)C1CN(CCc2ccccc2)CCS(=O)(=O)N1Cc1ccccc1F (stereo not given),/,.,.,/,.,/,/,
COC(CNC(=O)c1ccc(N2CCC3(CC2)OCCO3)c([N+](=O)[O-])c1)OC,.,23.0,.,.,.,.,.,
NC(=O)c1ccc[n+](Cc2ccccc2)c1,.,19,.,.,.,.,.,
COCCn1cnc2c(c1=O)c1nc3ccccc3nc1n2/N=C/c1ccco1,.,19,.,.,.,.,.,
Cc1cnc(C)c(Nc2nc(C(N)Cc3ccc(Cl)cc3)cs2)n1 (stereo not given),.,25,.,/,.,.,.,
CN(CCOC(=O)CCCc1ccccc1)C1CN(Cc2cn(Cc3ccccc3F)nn2)S(=O)(=O)C1 (stereo not given),/,.,.,/,.,/,/,
Oc1cccc2ccc(/C=C/c3ccccc3Br)nc12,.,26,.,.,.,.,.,
CCN=c1scc(-c2ccco2)n1/N=C/c1ccc(O)cc1,.,.,.,.,.,/,/,
COc1ccc(NC(=O)NCCCN2CCN(c3ccc(F)cc3)CC2)cc1OC,/,.,.,/,.,/,/,
NC(Cc1ccc(C(F)(F)F)cc1)c1csc(Nc2nncc3ccccc23)n1 (stereo not given),.,21,.,/,.,.,.,
CCC(Oc1ccccc1)C(=O)NCCOC (stereo not given),.,21,.,.,.,.,.,
C[C@@H]1CN(C(=O)OC(C)(C)C)CCN1c1ccc(Br)c(C#N)c1,/,.,.,/,.,/,/,
Cc1cc(C(=O)COC(=O)c2ccc(Br)o2)c(C)n1C,.,.,.,.,.,/,/,
O=C(N/N=C/c1cccnc1)c1cc(-c2ccccc2)nc2ccccc12,.,.,.,.,.,/,/,
C[C@H](CO)N1C[C@H](C)[C@@H](CN(C)C(=O)c2ccncc2)OCc2cn(nn2)CCCC1=O,/,.,.,/,.,/,/,
COc1cccc(-c2csc(NNC(=O)c3cccs3)n2)c1,.,23,.,/,.,45,7.3,
OC[C@@H](O)[C@H](O)C(/C=N/Nc1ccccc1)=N\Nc1ccccc1,.,20,.,.,.,23,.,
COc1ccc(OC)c2sc(NNC(=O)C3COc4ccccc4O3)nc12 (stereo not given),.,21.4,.,.,.,.,.,
O=C(O)c1ccccc1C(=O)Nc1ccc(S(=O)(=O)NC2CCCCC2)cc1,.,20,.,.,.,.,.,
FC(F)(F)COc1nc(OCC(F)(F)F)nc(N2CCN(c3ccccc3)CC2)n1,.,.,.,.,.,/,/,
